According to ChEMBL document CHEMBL5678806, “NMS-P937, an orally available, specific small-molecule polo-like kinase 1 inhibitor with antitumor activity in solid and hematologic malignancies” (Mol Cancer Ther, 2012):
pIC50: −log10 of the molar value. The source made the active and inactive calls. The calls are words filed in the database; no cut-off is given here.

Key:
[1] = molecular target: Epidermal growth factor receptor (Homo sapiens, UniProt P00533); experiment: Inhibition of EGFR1 (unknown origin) in presence of [gamma-33P]ATP
Chain of Epidermal growth factor receptor (P00533 whole entry): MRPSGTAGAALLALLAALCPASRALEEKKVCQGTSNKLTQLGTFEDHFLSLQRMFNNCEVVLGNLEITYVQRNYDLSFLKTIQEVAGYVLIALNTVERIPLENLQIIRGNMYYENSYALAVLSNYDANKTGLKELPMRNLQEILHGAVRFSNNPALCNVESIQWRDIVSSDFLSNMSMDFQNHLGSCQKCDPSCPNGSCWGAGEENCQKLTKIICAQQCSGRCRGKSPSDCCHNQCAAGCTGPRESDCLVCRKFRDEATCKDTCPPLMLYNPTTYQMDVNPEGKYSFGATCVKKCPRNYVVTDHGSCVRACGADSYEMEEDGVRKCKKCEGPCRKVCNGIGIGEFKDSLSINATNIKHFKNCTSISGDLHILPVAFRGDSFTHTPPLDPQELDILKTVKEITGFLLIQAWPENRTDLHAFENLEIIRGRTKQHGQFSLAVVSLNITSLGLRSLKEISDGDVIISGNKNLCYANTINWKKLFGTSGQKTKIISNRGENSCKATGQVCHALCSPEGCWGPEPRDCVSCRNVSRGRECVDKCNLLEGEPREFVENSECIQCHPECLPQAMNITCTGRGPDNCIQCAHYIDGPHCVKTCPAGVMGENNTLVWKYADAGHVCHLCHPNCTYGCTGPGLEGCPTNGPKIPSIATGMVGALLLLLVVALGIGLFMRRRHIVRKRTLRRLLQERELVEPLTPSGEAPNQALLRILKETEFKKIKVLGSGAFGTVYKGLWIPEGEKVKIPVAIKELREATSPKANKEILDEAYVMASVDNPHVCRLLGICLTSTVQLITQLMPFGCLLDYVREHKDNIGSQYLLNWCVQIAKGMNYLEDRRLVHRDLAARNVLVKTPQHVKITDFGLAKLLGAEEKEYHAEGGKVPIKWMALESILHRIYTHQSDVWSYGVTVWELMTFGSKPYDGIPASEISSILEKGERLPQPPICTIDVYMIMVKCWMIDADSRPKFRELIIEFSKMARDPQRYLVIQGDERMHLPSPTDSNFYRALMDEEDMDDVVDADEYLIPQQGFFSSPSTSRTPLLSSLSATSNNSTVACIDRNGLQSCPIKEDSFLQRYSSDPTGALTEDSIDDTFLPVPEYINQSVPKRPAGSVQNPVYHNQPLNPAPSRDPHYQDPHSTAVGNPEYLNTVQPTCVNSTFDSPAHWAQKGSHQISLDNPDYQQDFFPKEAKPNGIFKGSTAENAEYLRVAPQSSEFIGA

[2] = Inhibition of SULU1 (unknown origin) in presence of [gamma-33P]ATP; set-up: species or system Homo sapiens
[3] = molecular target: RAF proto-oncogene serine/threonine-protein kinase (Homo sapiens) (UniProt P04049); experiment: Inhibition of N-terminal GST-tagged recombinant human c-RAF (306 to 648 residues) expressed in Sf9 cells assessed as residual activity at 0.1 uM relative to control
Chain of RAF proto-oncogene serine/threonine-protein kinase (Homo sapiens) (P04049 whole entry, the tested form may be a part): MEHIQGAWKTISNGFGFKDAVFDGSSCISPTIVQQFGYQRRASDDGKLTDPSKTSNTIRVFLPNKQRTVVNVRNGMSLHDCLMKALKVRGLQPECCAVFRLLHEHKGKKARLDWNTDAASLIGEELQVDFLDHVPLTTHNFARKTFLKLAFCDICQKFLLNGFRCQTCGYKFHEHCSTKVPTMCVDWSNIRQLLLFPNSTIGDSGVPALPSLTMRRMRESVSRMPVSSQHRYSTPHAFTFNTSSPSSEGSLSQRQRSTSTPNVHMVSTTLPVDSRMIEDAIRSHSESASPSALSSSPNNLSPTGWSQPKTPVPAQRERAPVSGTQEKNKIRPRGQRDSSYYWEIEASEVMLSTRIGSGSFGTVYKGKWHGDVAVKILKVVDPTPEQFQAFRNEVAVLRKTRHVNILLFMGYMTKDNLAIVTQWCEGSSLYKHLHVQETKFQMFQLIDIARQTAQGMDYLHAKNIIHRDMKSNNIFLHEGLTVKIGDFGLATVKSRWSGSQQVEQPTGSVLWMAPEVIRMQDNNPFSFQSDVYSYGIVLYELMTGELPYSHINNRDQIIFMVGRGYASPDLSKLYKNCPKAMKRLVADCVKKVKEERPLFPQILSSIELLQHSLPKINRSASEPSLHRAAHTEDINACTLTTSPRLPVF

[4] = molecular target: Dual specificity mitogen-activated protein kinase kinase 7 (Homo sapiens) (UniProt O14733); experiment: Inhibition of N-terminal GST-tagged recombinant human MKK7beta (2 to end residues) expressed in E. coli assessed as residual activity at 0.1 uM relative to control
Chain of Dual specificity mitogen-activated protein kinase kinase 7 (Homo sapiens) (O14733 whole entry): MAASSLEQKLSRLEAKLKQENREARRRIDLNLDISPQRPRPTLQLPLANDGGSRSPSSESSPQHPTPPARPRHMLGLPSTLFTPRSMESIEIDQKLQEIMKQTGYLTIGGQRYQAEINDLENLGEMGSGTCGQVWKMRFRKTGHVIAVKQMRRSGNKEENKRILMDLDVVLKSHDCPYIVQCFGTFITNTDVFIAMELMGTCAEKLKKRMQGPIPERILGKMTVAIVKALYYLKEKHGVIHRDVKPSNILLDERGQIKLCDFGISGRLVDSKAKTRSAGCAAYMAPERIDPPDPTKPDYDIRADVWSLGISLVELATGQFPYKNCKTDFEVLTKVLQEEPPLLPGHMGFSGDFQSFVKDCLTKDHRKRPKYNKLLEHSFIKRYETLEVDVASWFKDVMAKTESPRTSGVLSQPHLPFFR

[5] = molecular target: Protein kinase C beta type (Homo sapiens, UniProt P05771); experiment: Inhibition of N-terminal His6-tagged recombinant human PKCbetaI (2 to end) expressed in Sf21 cells assessed as residual activity at 0.1 uM relative to control
Chain of Protein kinase C beta type (P05771 2-671 limits assumed): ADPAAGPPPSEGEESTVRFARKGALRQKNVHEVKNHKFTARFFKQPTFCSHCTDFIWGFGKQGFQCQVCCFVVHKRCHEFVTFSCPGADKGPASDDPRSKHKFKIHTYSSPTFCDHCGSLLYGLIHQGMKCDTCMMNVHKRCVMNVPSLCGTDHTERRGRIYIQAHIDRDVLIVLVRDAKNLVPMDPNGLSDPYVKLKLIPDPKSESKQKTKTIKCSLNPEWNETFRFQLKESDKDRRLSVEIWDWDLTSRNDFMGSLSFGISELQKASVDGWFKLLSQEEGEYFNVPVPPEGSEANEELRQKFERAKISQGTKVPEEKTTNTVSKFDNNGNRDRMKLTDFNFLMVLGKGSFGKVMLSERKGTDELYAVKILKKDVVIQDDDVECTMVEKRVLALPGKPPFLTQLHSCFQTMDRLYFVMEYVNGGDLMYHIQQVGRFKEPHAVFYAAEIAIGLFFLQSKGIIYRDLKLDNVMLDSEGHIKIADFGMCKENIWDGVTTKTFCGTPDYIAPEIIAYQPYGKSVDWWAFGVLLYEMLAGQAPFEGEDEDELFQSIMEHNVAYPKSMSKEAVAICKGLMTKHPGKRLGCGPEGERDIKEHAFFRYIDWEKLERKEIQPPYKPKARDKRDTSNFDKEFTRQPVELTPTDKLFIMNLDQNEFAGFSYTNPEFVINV

[6] = molecular target: Calcium/calmodulin-dependent protein kinase type II subunit delta (Homo sapiens) (UniProt Q13557); experiment: Inhibition of recombinant full length human CaMKIIdelta assessed as residual activity at 1 uM relative to control
Chain of Calcium/calmodulin-dependent protein kinase type II subunit delta (Homo sapiens) (Q13557 whole entry, the tested form may be a part): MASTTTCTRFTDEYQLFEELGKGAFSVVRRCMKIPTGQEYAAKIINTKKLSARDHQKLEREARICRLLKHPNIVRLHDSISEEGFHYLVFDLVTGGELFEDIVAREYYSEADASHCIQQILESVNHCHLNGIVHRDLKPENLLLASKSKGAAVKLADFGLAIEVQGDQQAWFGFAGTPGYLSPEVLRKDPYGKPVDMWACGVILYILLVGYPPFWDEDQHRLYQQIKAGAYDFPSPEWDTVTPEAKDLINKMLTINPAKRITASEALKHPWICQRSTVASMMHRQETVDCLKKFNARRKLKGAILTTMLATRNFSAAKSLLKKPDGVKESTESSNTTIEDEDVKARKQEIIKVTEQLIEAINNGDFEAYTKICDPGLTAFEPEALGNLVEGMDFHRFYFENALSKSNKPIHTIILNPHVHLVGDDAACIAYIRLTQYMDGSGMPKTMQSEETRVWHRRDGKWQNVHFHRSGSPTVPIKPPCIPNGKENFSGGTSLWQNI

[7] = molecular target: Ephrin type-A receptor 4 (Homo sapiens) (UniProt P54764); experiment: Inhibition of N-terminal His6-tagged recombinant human EphA4 (601 to 892 residues) expressed in baculovirus infected Sf21 cells assessed as residual activity at 1 uM relative to control
[8] = molecular target: Tyrosine-protein kinase Lyn (Homo sapiens, UniProt P07948); experiment: Inhibition of N-terminal his6-tagged recombinant full-length human Lyn expressed in Sf21 cells assessed as residual activity at 1 uM relative to control
Chain of Tyrosine-protein kinase Lyn (P07948 2-512 limits assumed): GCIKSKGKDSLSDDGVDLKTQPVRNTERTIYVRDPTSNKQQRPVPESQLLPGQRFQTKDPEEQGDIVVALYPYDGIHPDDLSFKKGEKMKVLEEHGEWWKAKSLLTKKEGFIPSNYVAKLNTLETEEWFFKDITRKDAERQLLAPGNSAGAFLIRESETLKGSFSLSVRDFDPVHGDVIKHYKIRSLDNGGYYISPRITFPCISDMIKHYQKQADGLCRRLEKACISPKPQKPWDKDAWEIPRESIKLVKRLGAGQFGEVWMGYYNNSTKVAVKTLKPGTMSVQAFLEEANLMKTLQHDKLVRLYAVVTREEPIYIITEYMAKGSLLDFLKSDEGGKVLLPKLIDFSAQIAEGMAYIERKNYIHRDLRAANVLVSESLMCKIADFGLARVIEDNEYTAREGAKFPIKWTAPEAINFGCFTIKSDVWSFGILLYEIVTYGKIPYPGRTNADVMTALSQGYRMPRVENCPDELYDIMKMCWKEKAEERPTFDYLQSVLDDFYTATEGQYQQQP

[9] = molecular target: Ribosomal protein S6 kinase beta-1 (Homo sapiens) (UniProt P23443); experiment: Inhibition of N-terminal His6-tagged recombinant p70S6K (1 to 421 residues) (unknown origin) expressed in baculovirus infected Sf21 cells assessed as residual activity at 1 uM relative to control
Chain of Ribosomal protein S6 kinase beta-1 (Homo sapiens) (P23443 whole entry, looked up, the tested form may be a part): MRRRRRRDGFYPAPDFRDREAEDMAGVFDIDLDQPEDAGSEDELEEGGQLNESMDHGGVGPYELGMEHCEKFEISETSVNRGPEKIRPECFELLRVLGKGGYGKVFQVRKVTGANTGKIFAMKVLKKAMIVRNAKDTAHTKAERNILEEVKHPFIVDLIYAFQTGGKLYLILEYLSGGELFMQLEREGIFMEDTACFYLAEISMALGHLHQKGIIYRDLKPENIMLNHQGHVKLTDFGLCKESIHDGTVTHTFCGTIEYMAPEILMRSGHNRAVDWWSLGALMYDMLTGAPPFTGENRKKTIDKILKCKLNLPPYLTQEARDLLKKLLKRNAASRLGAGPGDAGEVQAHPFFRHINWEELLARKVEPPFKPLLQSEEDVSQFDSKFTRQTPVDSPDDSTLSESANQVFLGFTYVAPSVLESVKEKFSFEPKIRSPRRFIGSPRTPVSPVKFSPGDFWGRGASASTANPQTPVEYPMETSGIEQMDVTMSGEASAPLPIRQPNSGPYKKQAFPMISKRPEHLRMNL

[10] = molecular target: MAP kinase-activated protein kinase 5 (Homo sapiens) (UniProt Q8IW41); experiment: Inhibition of N-terminal His6-tagged recombinant human full-length PRAK expressed in baculovirus infected Sf21 cells assessed as residual activity at 1 uM relative to control
Chain of MAP kinase-activated protein kinase 5 (Homo sapiens) (Q8IW41 whole entry): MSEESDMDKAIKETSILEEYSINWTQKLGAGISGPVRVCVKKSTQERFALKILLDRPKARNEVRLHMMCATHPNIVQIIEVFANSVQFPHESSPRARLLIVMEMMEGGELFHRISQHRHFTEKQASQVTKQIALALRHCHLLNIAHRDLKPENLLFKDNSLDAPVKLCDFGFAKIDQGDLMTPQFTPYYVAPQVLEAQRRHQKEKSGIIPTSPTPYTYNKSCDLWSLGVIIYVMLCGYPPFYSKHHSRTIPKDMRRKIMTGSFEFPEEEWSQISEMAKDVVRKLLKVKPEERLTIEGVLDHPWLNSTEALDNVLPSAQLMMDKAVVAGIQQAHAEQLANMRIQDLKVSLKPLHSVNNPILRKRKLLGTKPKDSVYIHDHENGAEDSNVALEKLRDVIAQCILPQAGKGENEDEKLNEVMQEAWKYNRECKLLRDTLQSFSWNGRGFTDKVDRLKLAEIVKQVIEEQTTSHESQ

SF-268 = experiment: Antiproliferative activity against human SF-268 cells assessed as inhibition of cell growth incubated for 72 hrs by cell-titer glo assay; type: functional, cell-based; details: SF-268, 72 h
In short: (§1)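 Cells from ATCC or ECACC, kept in supplier-recommended medium with 1% penicillin-streptomycin at 37°C, 5% CO₂. Seeded at 10,000–30,000/cm² (adherent) or 100,000/mL (nonadherent) in medium with 10% fetal calf serum. Dosed after 24 h in duplicate with serial dilutions. Viable cells read by CellTiter-Glo 72 h later. IC50 from sigmoidal fit. At least two independent experiments.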

LN-229 = experiment: Antiproliferative activity against human LN-229 cells assessed as inhibition of cell growth incubated for 72 hrs by cell-titer glo assay; type: functional, cell-based; details: LN-229, 72 h
In short: (§2)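 Cells seeded at 10,000–30,000/cm² (adherent) or 100,000/mL (nonadherent) in medium with 10% fetal calf serum; after 24 h, treated in duplicate with serial dilutions for 72 h. Viable cell number read by CellTiter-Glo luminescence; IC50 from sigmoidal fit; at least two independent experiments.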

SH-SY5Y = experiment: Antiproliferative activity against human SH-SY5Y cells assessed as inhibition of cell growth incubated for 72 hrs by cell-titer glo assay; type: functional, cell-based
MDA-MB-468 = experiment: Antiproliferative activity against human MDA-MB-468 cells assessed as inhibition of cell growth incubated for 72 hrs by cell-titer glo assay; type: functional, cell-based; details: MDA-MB-468, 72 h; in short: as §2
MDA-MB-231 = experiment: Antiproliferative activity against human MDA-MB-231 cells assessed as inhibition of cell growth incubated for 72 hrs by cell-titer glo assay; type: functional, cell-based; details: MDA-MB-231, 72 h; in short: as §2
HCT-116 = experiment: Antiproliferative activity against human HCT-116 cells assessed as inhibition of cell growth incubated for 72 hrs by cell-titer glo assay; type: functional, cell-based; details: HCT-116, 72 h; in short: as §2
KM12 = experiment: Antiproliferative activity against human KM12 cells assessed as inhibition of cell growth incubated for 72 hrs by cell-titer glo assay; type: functional, cell-based; details: KM12, 72 h; in short: as §2
CAKI-1 = experiment: Antiproliferative activity against human CAKI-1 cells assessed as inhibition of cell growth incubated for 72 hrs by cell-titer glo assay; type: functional, cell-based; details: CAKI-1, 72 h
In short: (§3)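 Cells seeded 10,000–30,000/cm² (adherent) or 100,000/mL (suspension) in medium with 10% fetal calf serum; after 24 h treated in duplicate with serial dilutions for 72 h. Viable cells read by CellTiter-Glo luminescence; IC50 from sigmoidal fit; at least two independent experiments.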

CAL-12T = experiment: Antiproliferative activity against human CAL-12T cells assessed as inhibition of cell growth incubated for 72 hrs by cell-titer glo assay; type: functional, cell-based; in short: as §3
DU-145 = experiment: Antiproliferative activity against human DU-145 cells assessed as inhibition of cell growth incubated for 72 hrs by cell-titer glo assay; type: functional, cell-based; details: DU-145, 72 h; in short: as §3
RS4-11 = experiment: Antiproliferative activity against human RS4-11 cells assessed as inhibition of cell growth incubated for 72 hrs by cell-titer glo assay; type: functional, cell-based; details: RS4-11, 72 h; in short: as §1
KARPAS-299 = experiment: Antiproliferative activity against human KARPAS-299 cells assessed as inhibition of cell growth incubated for 72 hrs by cell-titer glo assay; type: functional, cell-based; details: KARPAS-299, 72 h; in short: as §2
U-937 = experiment: Antiproliferative activity against human U-937 cells assessed as inhibition of cell growth incubated for 72 hrs by cell-titer glo assay; type: functional, cell-based; details: U-937, 72 h
U-266 = experiment: Antiproliferative activity against human U-266 cells assessed as inhibition of cell growth incubated for 72 hrs by cell-titer glo assay; type: functional, cell-based; details: U-266, 72 h
[11] = Clearance in Beagle dog at 5 mg/kg, iv by LC-MS analysis; type: ADME, organism-based, Canis lupus familiaris; details: in vivo
[12] = AUC in male cynomolgus monkey at 5 mg/kg, po by LC-MS analysis; type: ADME, organism-based, Macaca fascicularis; details: in vivo
[13] = Antitumor activity against human Acute myeloid leukemic cell xenografted in nu/nu mouse assessed as increase in median survival time at 120 mg/kg, po administered for 2 days and measured after 5 days (reference value: 36 days); type: functional, Leukemia cell; details: time 2 day
[14] = Antitumor activity against human Acute myeloid leukemic cell xenografted in nu/nu mouse assessed as increase in median survival time at 120 mg/kg, po administered for 2 days and measured after 10 days (reference value: 34 days); type: functional, Leukemia cell; details: time 2 day
HT-29 = experiment: Antitumor activity against human HT-29 cells xenografted in nu/nu mouse assessed as tumor growth inhibition at 45 mg/kg, po administered for 3 days and measured after 1 day relative to control; type: functional; details: HT-29, 72 h, time 3 day, read-out: TGI
A2780 = experiment: In vivo inhibition of PLK1 in human A2780 cells xenografted in nu/nu mouse assessed as decreased TCTP phosphorylation on Ser46 at 60 mg/kg, po administered for 2 hrs by Western blotting analysis; type: functional, organism-based

SMILES: CN1CCN(c2ccc(OC(F)(F)F)c(Nc3ncc4c(n3)-c3c(c(C(N)=O)nn3CCO)CC4)c2)CC1 [ONVANSERTIB]
- pIC50 [1]: < 5.00
- pIC50 [2]: < 5.00
- Activity [3]: 93%
- Activity [4]: 85%
- Activity [5]: 85%
- Activity [6]: 74%
- Activity [7]: 80%
- Activity [8]: 198%
- Activity [9]: 76%
- Activity [10]: 77%
- pIC50 (SF-268): 7.05
- pIC50 (LN-229): 7.21
- pIC50 (SH-SY5Y): 7.52
- pIC50 (MDA-MB-468): 7.08
- pIC50 (MDA-MB-231): 6.76
- pIC50 (HCT-116): 7.07
- pIC50 (KM12): 6.56
- pIC50 (CAKI-1): 6.29
- pIC50 (CAL-12T): 6.72
- pIC50 (DU-145): 6.60
- pIC50 (RS4-11): 7.37
- pIC50 (KARPAS-299): 7.28
- pIC50 (U-937): 7.39
- pIC50 (U-266): 7.40
- clearance [11]: 43.8 mL/min/kg
- AUC [12]: 14.8 µM·h
- Time [13]: 50 days
- Time [14]: 50 days
- inhibition in vivo at 45 mg/kg (HT-29): 72%
- inhibition (A2780): Active
